Like-named read-outs stand apart in the source and are kept apart here. Marks after values point to notes of the source that are not given here.
What was measured:
advanced melanoma [1] = settings: five of 32 treated patients with advanced melanoma; cited from earlier work
[2] = tested on: bFGF- and VEGF-mediated angiogenesis; settings: chorioallantoic membrane model; ref Cilengitide, Investigators Brochure; cited from earlier work
glioblastoma = settings: in combination with temozolomide and radiation therapy; cited from earlier work
[3] = tested on: melanoma and endothelial cells; settings: combination of cilengitide and temozolomide, in vitro; cited from earlier work
integrin αvβ3 [4] = test: Tumoral αvβ3 expression by IHC staining; format: in vivo, human
Outline: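 Core-needle or skin punch tumor biopsies 5-7 days pre-treatment and cycle 1 day 8, within 6 h post-infusion. IHC with anti-αvβ3 LM 609; consensus grading by two pathologists on % positive cells (0 none; +1 1-10%; +2 11-25%; +3 26-75%; +4 >75%). Paired t-test, pre vs post.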

[5] = cited from earlier work
integrin αvβ3 [6] = settings: inhibits binding of the integrin to vitronectin; cited from earlier work
metastatic melanoma [7] = format: in vivo, human; settings: for Median PFS in weeks (95% CI) / PFS rate at 8 weeks (95% CI): Kaplan-Meier estimate; for Best tumor response: PR / Best tumor response: SD / Best tumor response: CR: RECIST
clinical = test: clinical; parameters: species or system human; settings: in vivo; for Mean cilengitide concentration / level at 2 h / level at 4 h / level at 24 h: human, iv; for level at 2 h / level at 4 h / level at 24 h: Mean cilengitide concentration
[8] = cited from earlier work; remark: listed apart in the source
[9] = tested on: recurrent glioblastoma multiforme (GBM); settings: 81 patients with GBM; cited from earlier work
[10] = tested on: recurrent malignant glioma; settings: at 360 mg/m^2 and 2,400 mg/m^2; cited from earlier work
melanoma = settings: combination of cilengitide and temozolomide, in vivo; cited from earlier work
[11] = tested on: patients with metastatic melanoma; test: Toxicity evaluation; settings: both doses (500 mg and 2,000 mg i.v. twice weekly)
advanced melanoma [12] = settings: cited from earlier work
metastatic melanoma [13] = settings: cited from earlier work
[14] = among eight patients with matching samples and detectable αvβ3 at baseline

CNC(=O)c1ccccc1Sc1ccc2c(/C=C/c3ccccn3)n[nH]c2c1 [axitinib]
Objective clinical response (advanced melanoma [1]): 16%

CC(C)[C@H]1C(=O)N[C@@H](CCCNC(=N)N)C(=O)NCC(=O)N[C@@H](CC(=O)O)C(=O)N[C@H](Cc2ccccc2)C(=O)N1C [cilengitide, Cilengitide]
Cytokine-induced bFGF- and VEGF-mediated angiogenesis [2]: blocked | 6-month PFS rate (glioblastoma): 69% | 12-month PFS rate (glioblastoma): 33% | Median PFS (glioblastoma): 8.0 months | Antiproliferative effects of the combination [3]: synergistic antiproliferative effects | Patients in whom αvβ3 expression decreased (integrin αvβ3 [4]; [14]): five | Patients in whom αvβ3 expression increased (integrin αvβ3 [4]; [14]): none | Overall tumoral αvβ3 expression with cilengitide treatment (integrin αvβ3 [4]; baseline vs day 8, 17 matching samples, paired t-test P=0.05): decreased | Half-life [5]: less than 5 hours | Half-life ([5]; doses of 120-1,200 mg/m^2, phase I trials): 2.3 to 4.0 h | Maximum-tolerated dose ([5]; phase I trials): has not been established | Binding to integrin αvβ3 (nanomolar range) (integrin αvβ3 [6]): ~ 2 nM | Response rate (CR+PR) (metastatic melanoma [7]; 500-mg dose (n=14)): 0% | Median PFS in weeks (95% CI) (metastatic melanoma [7]; 500-mg dose (n=14)): 8.0 weeks | PFS rate at 8 weeks (95% CI) (metastatic melanoma [7]; 500-mg dose (n=14)): 14% (4-52%) | Best tumor response: PR (metastatic melanoma [7]; 500-mg dose (n=14)): 0 | Best tumor response: SD (metastatic melanoma [7]; 500-mg dose (n=14)): 2(14%) | Best tumor response: CR (metastatic melanoma [7]; 500-mg dose i.v. twice weekly (n=14)): 0 | Response rate (CR+PR) (metastatic melanoma [7]; 2,000-mg dose (n=12)): 8% | Median PFS in weeks (95% CI) (metastatic melanoma [7]; 2,000-mg dose (n=12)): 7.9 weeks | Best tumor response: SD (metastatic melanoma [7]; 2,000-mg dose (n=12)): 0 | Best tumor response: PR (metastatic melanoma [7]; 2,000-mg dose (n=12), patient initially progressed after 4 weeks): 1 (8%) ^† | Best tumor response: CR (metastatic melanoma [7]; 2,000-mg dose i.v. twice weekly (n=12)): 0 | Response rate (CR+PR) (metastatic melanoma [7]; Overall patients (n=26)): 4% | Median PFS in weeks (95% CI) (metastatic melanoma [7]; Overall patients (n=26)): 8.0 (7.9-8.1) weeks | PFS rate at 8 weeks (95% CI) (metastatic melanoma [7]; Overall patients (n=26)): 12% (4-33%) | Best tumor response: CR (metastatic melanoma [7]; Overall patients (n=26)): 0 | Best tumor response: PR (metastatic melanoma [7]; Overall patients (n=26)): 1 (4%) ^† | Best tumor response: SD (metastatic melanoma [7]; Overall patients (n=26)): 2(8%) | Clinical efficacy as single agent (metastatic melanoma [7]; dose up to 2,000 mg twice weekly, metastatic melanoma): minimal clinical efficacy | Patients free of disease progression per RECIST at 8 weeks (metastatic melanoma [7]; of 26 treated patients): three | Increase in the sum of the largest diameters of five target lesions after one treatment cycle (metastatic melanoma [7]; single patient, 2,000 mg, later partial response): 28% | Mean cilengitide concentration (clinical; 500 mg, 2 h): 17.6 µg/mL | Mean cilengitide concentration (clinical; 500 mg, 4 h): 8.75 µg/mL | level at 2 h (clinical; 500 mg): 18200 ng/mL | level at 4 h (clinical; 500 mg): 8250 ng/mL | level at 24 h (clinical; 500 mg): 40 ng/mL | Mean cilengitide concentration (clinical; 2000 mg, 2 h): 65.8 µg/mL | Mean cilengitide concentration (clinical; 2000 mg, 4 h): 30.5 µg/mL | Mean cilengitide concentration (clinical; 2000 mg, 24 h): 0.58 µg/mL | level at 2 h (clinical; 2000 mg): 73200 ng/mL | level at 4 h (clinical; 2000 mg): 35900 ng/mL | level at 24 h (clinical; 2000 mg): 710 ng/mL | Accumulation after repeated biweekly doses (clinical): No accumulation was observed | Increases in plasma concentrations at the given time points with dose (clinical): dose proportional | Concentration noted to be active in preclinical studies (biologically active level) [8]: 11-13 μg/mL | Median OS duration [9]: 9.9 months | Response in patients with recurrent malignant glioma [10]: Complete responses were reported | Tumor reduction (melanoma): more effective tumor reduction compared with temozolomide alone | Tolerability [11]: well tolerated

CN(C)/N=N/c1[nH]cnc1C(N)=O [dacarbazine]
Estimated PFS rate at 8 weeks (advanced melanoma [12]): approximately 40%

B1: etaracizumab (antibody, chains of the INN, looked up, V domains shown)
VH: QVQLVESGGGVVQPGRSLRLSCAASGFTFSSYDMSWVRQAPGKGLEWVAKVSSGGGSTYYLDTVQGRFTISRDNSKNTLYLQMNSLRAEDTAVYYCARHLHGSFASWGQGTTVTVSS
VL: EIVLTQSPATLSLSPGERATLSCQASQSISNFLHWYQQRPGQAPRLLIRYRSQSISGIPARFSGSGSGTDFTLTISSLEPEDFAVYYCQQSGSWPLTFGGGTKVEIK
Patients with a clinical response (metastatic melanoma [13]; combination arm with dacarbazine): 12.7% | Patients with a clinical response (metastatic melanoma [13]; etaracizumab alone, 57 patients): none

From article PMC3880198 (Melanoma research, 2012)
